Assays:
Rattus norvegicus [1] = assay: Hypotensive activity was determined in Spontaneously hypertensive rats (SHR) and peak decrease in systolic blood pressure on third day,2h post administration of 25 mg/kg oral dose was determined; format: functional, Artery
How it was run: (§1)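 Okamoto-Aoki spontaneously hypertensive rats were dosed orally every day with compound suspended in distilled water with Tween 80. Systolic BP was taken by tail-cuff plethysmography on day 1 (predose, 2 h), day 3 (predose, 2 h) and day 5 (predose, 2 and 4 h). The value is the peak fall at day 3, 2 h postdose, ± SEM. Four rats were used in the screen and 4–8 per dose in dose-response.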

Rattus norvegicus [2] = assay: Hypotensive activity was determined in Spontaneously hypertensive rats (SHR) and peak decrease in systolic blood pressure on third day,2h post administration of 10 mg/kg oral dose was determined; format: functional, Artery; how it was run: as §1
Mus musculus [3] = assay: Compound was tested for diuretic activity in saline loaded mice, activity is expressed as the sodium present in urine as mean milli equivalent/kg per 5 hr at 16 mg/kg oral dose; format: functional
How it was run: (§2)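 Male CD-1 mice (18–24 g), 10 per treatment group, housed five per metabolic cage. Compound was given orally in 1% saline at 10 mL/kg, with a vehicle control group. Pooled urine was analysed for sodium by flame photometry. Values are mean mequiv/kg over 0–5 h.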

Rattus norvegicus [4] = assay: Hypotensive activity was determined in Spontaneously hypertensive rats (SHR) and initial blood pressure was determined at 10 mg/kg oral dose; format: functional
Mus musculus [5] = assay: Compound was tested for diuretic activity in saline loaded mice, activity is expressed as the sodium present in urine as mean milli equivalent/kg per 5 hr at 32 mg/kg oral dose; format: functional; how it was run: as §2
Rattus norvegicus [6] = assay: Hypotensive activity was determined in Spontaneously hypertensive rats (SHR) and initial blood pressure was determined at 25 mg/kg oral dose; format: functional
Mus musculus [7] = assay: Diuretic activity in saline loaded mice, activity is expressed as the sodium present in urine as mean milli equivalent/kg per 5 hr at 64 mg/kg oral dose; format: functional; how it was run: as §2
Rattus norvegicus [8] = assay: Hypotensive activity was determined in Spontaneously hypertensive rats (SHR) and peak decrease in systolic blood pressure on third day,2h post administration of 1 mg/kg oral dose was determined; format: functional, Artery; how it was run: as §1
Rattus norvegicus [9] = assay: Hypotensive activity was determined in Spontaneously hypertensive rats (SHR) and initial blood pressure was determined at 50 mg/kg oral dose; format: functional
Rattus norvegicus [10] = assay: Hypotensive activity was determined in Spontaneously hypertensive rats (SHR) and peak decrease in systolic blood pressure on third day,2h post administration of 50 mg/kg oral dose was determined; format: functional, Artery; how it was run: as §1
Rattus norvegicus [11] = assay: Hypotensive activity was determined in Spontaneously hypertensive rats (SHR) and initial blood pressure was determined at 1 mg/kg oral dose; format: functional
Rattus norvegicus [12] = assay: Hypotensive activity was determined in Spontaneously hypertensive rats (SHR) and peak decrease in systolic blood pressure on third day,2h post administration of 3 mg/kg oral dose was determined; format: functional, Artery; how it was run: as §1
Rattus norvegicus [13] = assay: Hypotensive activity was determined in Spontaneously hypertensive rats (SHR) and initial blood pressure was determined at 3 mg/kg oral dose; format: functional

## CCc1cc2cc(OCC(=O)O)c(Cl)c(Cl)c2s1
Rattus norvegicus [1]
  Change in BP: -13 mmHg
Rattus norvegicus [2]
  Change in BP: -21 mmHg
Mus musculus [3]
  mequiv of Na+/kg: 0.74 0-5h
Rattus norvegicus [4]
  Initial blood pressure: 185 mmHg
Mus musculus [5]
  mequiv of Na+/kg: 1.51 0-5h
Rattus norvegicus [6]
  Initial blood pressure: 176 mmHg
Mus musculus [7]
  mequiv of Na+/kg: 2.07 0-5h

## Cc1cc2cc(OCC(=O)O)c(Cl)c(Cl)c2s1
Rattus norvegicus [8]
  Change in BP: -42 mmHg
Rattus norvegicus [2]
  Change in BP: -33 mmHg
Rattus norvegicus [9]
  Initial blood pressure: 215 mmHg
Rattus norvegicus [4]
  Initial blood pressure: 196 mmHg
Rattus norvegicus [10]
  Change in BP: -51 mmHg
Rattus norvegicus [11]
  Initial blood pressure: 177 mmHg
Rattus norvegicus [12]
  Change in BP: -37 mmHg
Rattus norvegicus [13]
  Initial blood pressure: 173 mmHg
Mus musculus [7]
  mequiv of Na+/kg: 1.16 0-5h

From ChEMBL document CHEMBL1123571, “[(6,7-Dichlorobenzo[b]thien-5-yl)oxy]acetic acids and 1,1-dioxides. 1. A structurally novel class of diuretics with hypotensive activity” (1987)
